Assay results taken from ChEMBL document CHEMBL2203229, “Structure Activity Relationship Study of the Cleistriosides and Cleistetrosides for Antibacterial/Anticancer Activity” (ACS Med Chem Lett, 2012).
In brackets after ≈: the same amount, converted by molar mass. Activity calls are given as the source filed them. The rule behind the calls is not given here.

Legend:
BT-549 [1] = assay: Growth inhibition of human BT549 cells at 10 uM after 48 hrs by sulforhodamine B assay; assay type: functional, cell-based
MCF7 [2] = assay: Growth inhibition of human MCF7 cells at 10 uM after 48 hrs by sulforhodamine B assay; assay type: functional, cell-based
DU-145 [3] = assay: Growth inhibition of human DU145 cells at 10 uM after 48 hrs by sulforhodamine B assay; assay type: functional, cell-based
PC-3 [4] = assay: Growth inhibition of human PC3 cells at 10 uM after 48 hrs by sulforhodamine B assay; assay type: functional, cell-based
CAKI-1 [5] = assay: Growth inhibition of human CAKI-1 cells at 10 uM after 48 hrs by sulforhodamine B assay; assay type: functional, cell-based
A498 [6] = assay: Growth inhibition of human A498 cells at 10 uM after 48 hrs by sulforhodamine B assay; assay type: functional, cell-based
OVCAR-3 [7] = assay: Growth inhibition of human OVCAR3 cells at 10 uM after 48 hrs by sulforhodamine B assay; assay type: functional, cell-based
NCI/ADR-RES = assay: Growth inhibition of human NCI-ADR-RES cells at 10 uM after 48 hrs by sulforhodamine B assay; assay type: functional, cell-based
SK-MEL-5 [8] = assay: Growth inhibition of human SK-MEL-5 cells at 10 uM after 48 hrs by sulforhodamine B assay; assay type: functional, cell-based
MDA-MB-435 [9] = assay: Growth inhibition of human MDA-MB-435 cells at 10 uM after 48 hrs by sulforhodamine B assay; assay type: functional, cell-based
SNB-75 [10] = assay: Growth inhibition of human SNB75 cells at 10 uM after 48 hrs by sulforhodamine B assay; assay type: functional, cell-based
HT-29 [11] = assay: Growth inhibition of human HT-29 cells at 10 uM after 48 hrs by sulforhodamine B assay; assay type: functional, cell-based
SF-539 [12] = assay: Growth inhibition of human SF539 cells at 10 uM after 48 hrs by sulforhodamine B assay; assay type: functional, cell-based
HCT-15 [13] = assay: Growth inhibition of human HCT15 cells at 10 uM after 48 hrs by sulforhodamine B assay; assay type: functional, cell-based
NCI-H460 [14] = assay: Growth inhibition of human NCI-H460 cells at 10 uM after 48 hrs by sulforhodamine B assay; assay type: functional, cell-based
A549 [15] = assay: Growth inhibition of human A549 cells at 10 uM after 48 hrs by sulforhodamine B assay; assay type: functional, cell-based
SR [16] = assay: Growth inhibition of human SR cells at 10 uM after 48 hrs by sulforhodamine B assay; assay type: functional, cell-based
RPMI-8226 [17] = assay: Growth inhibition of human RPMI8226 cells at 10 uM after 48 hrs by sulforhodamine B assay; assay type: functional, cell-based
NCI-H460 [18] = assay: Cytotoxicity against human NCI-H460 cells assessed as inhibition of cell viability by MTT assay; assay type: functional, cell-based
How it was run: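 NCI-H460 cells in RPMI 1640 with 10% FBS and 2 mM glutamine at 37 °C, 5% CO₂. Seeded at 10,000 cells/well for 12 h, then dosed in 1% FBS medium (DMSO below 0.1% final). MTT (10 µL of 5 mg/mL) for 4 h, formazan dissolved in DMSO for 45 min, absorbance at 562 nm. Triplicate wells, at least three runs (N = 9).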

[19] = Antibacterial activity against Bacillus subtilis JH642 containing trpC2 pheA1 assessed as growth inhibition after 16 hrs by broth dilution method; assay type: functional, Bacillus subtilis subsp. subtilis str. JH642
How it was run: (§1)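 Strains grown overnight in LB, diluted 10-fold, shaken at 37 °C for 45 min–1 h (~10⁸ CFU/mL), then diluted ~1000-fold to ~10⁵ CFU/mL. Broth dilution in LB: 20 mM DMSO stocks, 1:2 serial dilutions giving seven concentrations, inoculum added 1:1. OD600 read with shaking.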

Escherichia coli [20] = assay: Antibacterial activity against Escherichia coli K-12 BAS901 harboring genetically modified imp-4213, zab4292::Tn5 assessed as growth inhibition after 16 hrs by broth dilution method; assay type: functional; conditions: K-12 BAS901, 16 h
How it was run: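 Kanamycin-resistant strain grown overnight in LB with kanamycin 50 µg/mL, diluted 10-fold, then shaken at 37 °C for 45 min–1 h (~10⁸ CFU/mL). Diluted ~1000-fold to 10⁵ CFU/mL in LB. DMSO stocks (20 mM) prepared as 4X working solutions in LB. Seven 1:2 serial dilutions mixed with equal-volume inoculum. OD600 read with shaking.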

Escherichia coli [21] = assay: Antibacterial activity against Escherichia coli K-12 MG1655 assessed as growth inhibition after 16 hrs by broth dilution method; assay type: functional; conditions: K-12 substr. MG1655, 16 h; how it was run: as §1
BT-549 [22] = assay: Growth inhibition of human BT549 cells after 48 hrs by sulforhodamine B assay; assay type: functional; conditions: BT-549, 48 h
How it was run: (§2)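 Cells in RPMI 1640 with 5% FBS, plated at 5,000–40,000/well and grown 24 h. Time-zero plates fixed with TCA. Five drug concentrations, 48 h at 37 °C, 5% CO₂. Fixation with TCA (10% final for adherent lines; 16% final for suspension lines), staining with 0.4% SRB, reading at 515 nm. GI50 is the concentration giving a 50% reduction in net protein increase relative to time zero.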

MCF7 [23] = assay: Growth inhibition of human MCF7 cells after 48 hrs by sulforhodamine B assay; assay type: functional; conditions: MCF7, 48 h; how it was run: as §2
DU-145 [24] = assay: Growth inhibition of human DU145 cells after 48 hrs by sulforhodamine B assay; assay type: functional; conditions: DU-145, 48 h; how it was run: as §2
PC-3 [25] = assay: Growth inhibition of human PC3 cells after 48 hrs by sulforhodamine B assay; assay type: functional; conditions: PC-3, 48 h; how it was run: as §2
CAKI-1 [26] = assay: Growth inhibition of human CAKI-1 cells after 48 hrs by sulforhodamine B assay; assay type: functional; conditions: CAKI-1, 48 h; how it was run: as §2
A498 [27] = assay: Growth inhibition of human A498 cells after 48 hrs by sulforhodamine B assay; assay type: functional; conditions: A498, 48 h; how it was run: as §2
[28] = Growth inhibition of human NCI-ADR-RES cells after 48 hrs by sulforhodamine B assay; assay type: functional; how it was run: as §2
OVCAR-3 [29] = assay: Growth inhibition of human OVCAR3 cells after 48 hrs by sulforhodamine B assay; assay type: functional; conditions: OVCAR-3, 48 h; how it was run: as §2
SK-MEL-5 [30] = assay: Growth inhibition of human SK-MEL-5 cells after 48 hrs by sulforhodamine B assay; assay type: functional; conditions: SK-MEL-5, 48 h; how it was run: as §2
MDA-MB-435 [31] = assay: Growth inhibition of human MDA-MB-435 cells after 48 hrs by sulforhodamine B assay; assay type: functional; conditions: MDA-MB-435, 48 h; how it was run: as §2
SF-539 [32] = assay: Growth inhibition of human SF539 cells after 48 hrs by sulforhodamine B assay; assay type: functional; conditions: SF-539, 48 h; how it was run: as §2
SNB-75 [33] = assay: Growth inhibition of human SNB75 cells after 48 hrs by sulforhodamine B assay; assay type: functional; conditions: SNB-75, 48 h; how it was run: as §2
HCT-15 [34] = assay: Growth inhibition of human HCT15 cells after 48 hrs by sulforhodamine B assay; assay type: functional; conditions: HCT-15, 48 h; how it was run: as §2
HT-29 [35] = assay: Growth inhibition of human HT-29 cells after 48 hrs by sulforhodamine B assay; assay type: functional; conditions: HT-29, 48 h; how it was run: as §2
NCI-H460 [36] = assay: Growth inhibition of human NCI-H460 cells after 48 hrs by sulforhodamine B assay; assay type: functional; conditions: NCI-H460, 48 h; how it was run: as §2
A549 [37] = assay: Growth inhibition of human A549 cells after 48 hrs by sulforhodamine B assay; assay type: functional; conditions: A549, 48 h; how it was run: as §2
SR [38] = assay: Growth inhibition of human SR cells after 48 hrs by sulforhodamine B assay; assay type: functional; how it was run: as §2
RPMI-8226 [39] = assay: Growth inhibition of human RPMI8226 cells after 48 hrs by sulforhodamine B assay; assay type: functional; conditions: RPMI-8226, 48 h; how it was run: as §2

SMILES | growth inhibition (GI) (BT-549 [1]) | growth inhibition (GI) (MCF7 [2]) | growth inhibition (GI) (DU-145 [3]) | growth inhibition (GI) (PC-3 [4]) | growth inhibition (GI) (CAKI-1 [5]) | growth inhibition (GI) (A498 [6]) | growth inhibition (GI) (OVCAR-3 [7]) | growth inhibition (GI) (NCI/ADR-RES) | growth inhibition (GI) (SK-MEL-5 [8]) | growth inhibition (GI) (MDA-MB-435 [9]) | growth inhibition (GI) (SNB-75 [10]) | growth inhibition (GI) (HT-29 [11]) | growth inhibition (GI) (SF-539 [12]) | growth inhibition (GI) (HCT-15 [13]) | growth inhibition (GI) (NCI-H460 [14]) | growth inhibition (GI) (A549 [15]) | IC50 (NCI-H460 [18]) [µM] | MIC [19] [µM] | MIC (Escherichia coli [20]) [µM] | MIC (Escherichia coli [21]) [µM] | further results
CCCCCCCCCCCCO[C@@H]1O[C@@H](C)[C@H](O[C@@H]2O[C@@H](C)[C@H](OC(C)=O)[C@@H](O[C@@H]3O[C@@H](C)[C@H](O)[C@@H](O[C@@H]4O[C@@H](C)[C@H](O)[C@@H](O)[C@H]4O)[C@H]3OC(C)=O)[C@H]2O)[C@@H](O)[C@H]1O | inactive | inactive | inactive | inactive | inactive | inactive | inactive | inactive | inactive | inactive | inactive | inactive | inactive | inactive | inactive | inactive | 15.4 | 8 (≈ 6.84 µg/mL) | 16 (≈ 13.7 µg/mL) | > 64 | growth inhibition (GI) (SR [16]): inactive; growth inhibition (GI) (RPMI-8226 [17]): inactive
CCCCCCCCCCCCO[C@@H]1O[C@@H](C)[C@H](O[C@@H]2O[C@@H](C)[C@H](OC(C)=O)[C@@H](O[C@@H]3O[C@@H](C)[C@H](OC(C)=O)[C@@H](O[C@@H]4O[C@@H](C)[C@H](O)[C@@H](O)[C@H]4O)[C@H]3OC(C)=O)[C@H]2O)[C@@H](O)[C@H]1O | inactive | inactive | inactive | inactive | inactive | inactive | inactive | inactive | inactive | inactive | inactive | inactive | inactive | inactive | inactive | inactive | 12.2 | 8 (≈ 7.18 µg/mL) | > 64 | > 64 | growth inhibition (GI) (SR [16]): inactive; growth inhibition (GI) (RPMI-8226 [17]): inactive
CCCCCCCCCCCCO[C@@H]1O[C@@H](C)[C@H](O[C@@H]2O[C@@H](C)[C@H](OC(C)=O)[C@@H](O[C@@H]3O[C@@H](C)[C@H](O)[C@@H](O[C@@H]4O[C@@H](C)[C@H](OC(C)=O)[C@@H](O)[C@H]4O)[C@H]3OC(C)=O)[C@H]2O)[C@@H](O)[C@H]1O | inactive | inactive | inactive | inactive | inactive | inactive | inactive | inactive | inactive | inactive | inactive | inactive | inactive | inactive | inactive | inactive | 16.5 | 8 (≈ 7.18 µg/mL) | 16 (≈ 14.4 µg/mL) | > 64 | growth inhibition (GI) (SR [16]): inactive; growth inhibition (GI) (RPMI-8226 [17]): inactive
CCCCCCCCCCCCO[C@@H]1O[C@@H](C)[C@H](O[C@@H]2O[C@@H](C)[C@H](OC(C)=O)[C@@H](O[C@@H]3O[C@@H](C)[C@H](OC(C)=O)[C@@H](O[C@@H]4O[C@@H](C)[C@H](OC(C)=O)[C@@H](O)[C@H]4O)[C@H]3OC(C)=O)[C@H]2O)[C@@H](O)[C@H]1O | – | – | – | – | – | – | – | – | – | – | – | – | – | – | – | – | 9.1 | 4 (≈ 3.76 µg/mL) | > 64 | > 64 | GI50 (BT-549 [22]): 8.46 µM; GI50 (MCF7 [23]): 1.74 µM; GI50 (DU-145 [24]): 7.92 µM; GI50 (PC-3 [25]): 5.3 µM; GI50 (CAKI-1 [26]): 8.45 µM; GI50 (A498 [27]): 7.57 µM; GI50 [28]: 9.15 µM; GI50 (OVCAR-3 [29]): 4.84 µM; GI50 (SK-MEL-5 [30]): 1.76 µM; GI50 (MDA-MB-435 [31]): 6 µM; GI50 (SF-539 [32]): 4.7 µM; GI50 (SNB-75 [33]): 1.36 µM; GI50 (HCT-15 [34]): 7.54 µM; GI50 (HT-29 [35]): 8.02 µM; GI50 (NCI-H460 [36]): 7.58 µM; GI50 (A549 [37]): 9.47 µM; GI50 (SR [38]): 1.45 µM; GI50 (RPMI-8226 [39]): 1.86 µM
